Screening results deposited in PubChem by several laboratories.
V1R ag counter – agonists of human V1a receptor, primary screen, counter-screen for OXTR agonist project, fluorescence, CHO-V1R cells. Vasopressin V1a receptor (Homo sapiens), P37288. Fluo-8 calcium fluorescence, agonist mode; 0% DMSO, 100% 3 nM vasopressin. activation, % at 3 µM. actives 0.25% (n = 320,000);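 active = activation above the mean activation of all tested compounds plus 3 SD, per screening run, cut at about 20% in these data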;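 note: signal is peak over basal fluorescence ratio across a 100 second FLIPR read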
CRFBP-R2 agonist – agonists of CRF-BP/CRF-R2 complex, primary screen, cell-based, HEK293, calcium dye fluorescence, uHTS; CRF-binding protein / CRF receptor 2 complex (human); activation, % at 13.2 µM; actives 0.46% (n = 350,000); AID 588473, 2011; calcium dye fluorescence (FLIPR); percent of saturating CRF peptide response;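 active = activation of at least 50%, plus an integration ratio under a set limit after plate pattern correction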
zfTRPN1 agonist – zebrafish TRPN1 channel agonists, primary screen, cell-based, HEK293, calcium fluorescence; transient receptor potential cation channel N1 (TRPN1/NompC), Danio rerio; HEK293 zebrafish TRPN1-YFP, Fluo-8 calcium fluorescence; 100% = response to 87 µM carbachol; activation, % at 3 µM; actives 0.18% (n = 220,000);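 active = activation above its plate's cutoff, the mean activation of test wells on that plate plus 3 SD, cut at about 19% in these data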
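Assay system: Zebrafish TRPN1-YFP in HEK293 cells | Incubation: Dye loading 1 h at 37 °C, then 30 min room temperature | Measured by: Kinetic Fluo-8 fluorescence, ex 470-495, em 515-575 nm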
OXTR ag – human OXTR agonists, primary screen, fluorescence, CHO-OTR cells, Fluo-8 calcium | Oxytocin receptor (Homo sapiens), P30559 | activation, % at 3 µM | Fluo-8 calcium fluorescence; normalized: DMSO 0%, oxytocin 100% | actives 0.32% (n = 320,000);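 active = activation above the mean of all tested compounds plus 3 SD, cutoff set per screening run, cut at about 20% in these data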;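 note: peak over basal fluorescence ratio from a 100 s FLIPR kinetic read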
OXTR potentiate – human OXTR potentiators, primary screen, fluorescence, CHO-OTR cells, Fluo-8 calcium. activation, % at 3 µM. actives 0.061% (n = 320,000). Oxytocin receptor (Homo sapiens), P30559. Fluo-8 calcium fluorescence, potentiator mode; 0% = oxytocin EC15, 100% = EC100. AID 2445, 2010;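 active = activation above that plate's cutoff, the mean activation of tested compounds plus 3 SD, cut at about 6.6% in these data, passing the limit was not always enough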
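Dosing: Single dose, 3.0 µM nominal final compound concentration | Material: Human OTR in CHO cells | Technique: Kinetic Fluo-8 calcium fluorescence | Benchmarks: EC15 oxytocin alone as 0%, 75 nM oxytocin as 100% | Probe or stimulus: Oxytocin at about EC15, sub-maximal agonist stimulus | Incubation: Compound 6 min at room temperature before oxytocin, 100 s read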
TRPML3 ag – human TRPML3 channel agonists, primary screen, cell-based, HEK293 TRPML3-YFP, Fluo-8 calcium fluorescence, 3 µM | Mucolipin-3 (Homo sapiens), Q8TDD5 | 100% = the carbachol control signal | activation, % at 3 µM | actives 0.29% (n = 220,000) | AID 1448, 2008;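 active = activation above its plate's cutoff, the mean activation of the plate's test wells plus 3 SD, cut at about 12% in these data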
Target sequence (Q8TDD5 whole entry, looked up): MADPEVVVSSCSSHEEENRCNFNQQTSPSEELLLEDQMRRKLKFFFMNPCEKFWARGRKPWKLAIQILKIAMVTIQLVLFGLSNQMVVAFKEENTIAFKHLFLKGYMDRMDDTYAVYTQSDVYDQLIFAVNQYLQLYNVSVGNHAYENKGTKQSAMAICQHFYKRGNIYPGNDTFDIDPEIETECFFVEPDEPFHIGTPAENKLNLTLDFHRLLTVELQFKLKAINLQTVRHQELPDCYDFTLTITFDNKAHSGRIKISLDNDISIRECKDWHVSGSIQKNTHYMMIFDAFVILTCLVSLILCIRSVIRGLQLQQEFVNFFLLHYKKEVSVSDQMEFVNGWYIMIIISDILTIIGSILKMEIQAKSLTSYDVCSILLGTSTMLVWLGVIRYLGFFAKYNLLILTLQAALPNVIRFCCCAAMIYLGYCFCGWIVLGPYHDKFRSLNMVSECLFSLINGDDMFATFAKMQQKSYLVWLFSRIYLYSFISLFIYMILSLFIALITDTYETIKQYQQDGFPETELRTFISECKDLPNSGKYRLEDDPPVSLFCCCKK
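system = HEK293 cells stably carrying human TRPML3-YFP | doses = one concentration, 3 µM nominal, 0.3% DMSO | timing = dye loading 1 h 37 °C then 30 min ambient, 125 s read | detection = Fluo-8 calcium dye fluorescence, ex 470-495, em 515-575 nm | benchmarks = high control carbachol 87 µM, low control DMSO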
TRPN1 ag 2 – zebrafish TRPN1 channel agonists, counter-screen for TRPML3 agonist project, cell-based, HEK293 TRPN1-YFP, Fluo-8 calcium | AID 1525, 2009 | activation, % at 3 µM | actives 10% (n = 310) | Fluo-8 calcium fluorescence; scaled: carbachol wells 100%, DMSO wells 0% | shares compounds with TRPML3 ag;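 active = mean activation over replicates above a set limit taken from the earlier TRPN1 channel primary screen, cut at about 19% in these data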
TRPML3 ag conf – human TRPML3 channel agonists, confirmation, cell-based, HEK293 TRPML3-YFP, Fluo-8 calcium, triplicate. shares compounds with TRPML3 ag. Fluo-8 calcium fluorescence; 100% set by carbachol, 0% by DMSO. activation, % at 3 µM. actives 80% (n = 310);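 active = activation above a set limit derived from the earlier primary screen, cut at about 12% in these data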
Large screens that a line does not name were inactive (follow-up assays come after a bar, where shown). Most compounds without a hit are left out; they make up all but 0.85% or so of the library.

CC(=O)Nc1ccc(S(=O)(=O)Oc2cccc(N3C(=O)C4CC=CCC4C3=O)c2)cc1 (configuration not stated)	none
COc1cc(/C=C2\SC(=S)N(Nc3ccccc3)C2=O)ccc1O	V1R ag counter 24, zfTRPN1 agonist 25, OXTR ag 58, TRPML3 ag 14
CC(C)N1CCc2c(sc(NC(=O)c3nc4ccccc4s3)c2C(N)=O)C1	none
O=C(NCCCn1ccnc1)c1sc2cc([N+](=O)[O-])ccc2c1Cl	none (no result: V1R ag counter, zfTRPN1 agonist, OXTR ag, OXTR potentiate, TRPML3 ag)
CCCN(CCC)S(=O)(=O)c1ccc(C(=O)N2CCCc3ccccc32)cc1	TRPML3 ag 133.3 | TRPN1 ag 2 inactive | TRPML3 ag conf 104.0
N#Cc1c(SCC(=O)Nc2nncs2)sc2c(O)cc(=O)[nH]c12	none (no result: zfTRPN1 agonist, TRPML3 ag)
CC(C)=C1C2CCC1C(C(=O)Nc1sc(C)c(-c3ccc(C(C)C)cc3)c1C(N)=O)C2C(=O)O (configuration not stated)	CRFBP-R2 agonist 78
CCCN1C(=O)/C(=C\C=C2\N(CC)c3ccccc3C2(C)C)SC1=S	CRFBP-R2 agonist 125 (no result: V1R ag counter, OXTR ag, OXTR potentiate)
O=C(CSc1n[nH]c(=O)n1Cc1ccccc1)Nc1ccc(N2CCOCC2)cc1	none (no result: V1R ag counter, zfTRPN1 agonist, OXTR ag, OXTR potentiate, TRPML3 ag)
CC(C)N(C(=O)[C@H]1CC(CC(=O)NCCc2ccccn2)C(=O)N2CCc3c([nH]c4ccccc34)[C@]12C)C(C)C (some centres not stated)	none (no result: zfTRPN1 agonist, TRPML3 ag)
CC(C)[C@H](NS(=O)(=O)c1ccccc1)C(=O)OCC(=O)Nc1ccccc1Sc1ccccc1	TRPML3 ag 41.6 | TRPN1 ag 2 inactive | TRPML3 ag conf 65.9
O=C(NC1CCCC1)c1sc(=S)n2c1[nH]c(=O)c1ccccc12	CRFBP-R2 agonist 87
CCN(CC)c1ccc(/C=C/C(=O)c2ccc(Br)cc2)cc1	V1R ag counter 154, CRFBP-R2 agonist 325, zfTRPN1 agonist 56, OXTR ag 143, TRPML3 ag 59
COc1ccc(C)cc1NC(=O)COC(=O)c1c(-c2ccccc2)noc1C	none (no result: V1R ag counter, zfTRPN1 agonist, OXTR ag, OXTR potentiate, TRPML3 ag)
COc1cc(/C=C2\SC(=S)N(NC(=O)c3ccc(O)cc3)C2=O)ccc1O	V1R ag counter 25, CRFBP-R2 agonist 53, OXTR ag 64 (no result: zfTRPN1 agonist, TRPML3 ag)
CCC1CCCCN1S(=O)(=O)c1ccc(C(=O)Nc2nnc(-c3ccccc3Cl)o2)cc1 (configuration not stated)	CRFBP-R2 agonist 126
CC(C)OC(=O)c1sc2nc(-c3ccccc3)ccc2c1N	none
CCOc1c(S(=O)(=O)N2CCCC2)ccc(Cl)c1Cl	TRPML3 ag 19.5 | TRPN1 ag 2 inactive | TRPML3 ag conf 41.1
COc1ccc(C(=O)c2sc3nc(-c4ccccc4)ccc3c2N)cc1	CRFBP-R2 agonist 83
CC(=Nc1ccc(O)cc1)c1sc2ccccc2c1O	none
COc1cccc(-c2nnc(SCC(=O)NC3CCS(=O)(=O)C3)n2C)c1 (configuration not stated)	none (no result: zfTRPN1 agonist, TRPML3 ag)
CC(C)(C)c1ccc(OCc2ccc(C(=O)Nc3cccnc3)o2)cc1	none (no result: zfTRPN1 agonist, TRPML3 ag)
N#C/C(=C\c1cn(CCOc2ccccc2)c2ccccc12)C(=O)NCC1CCCO1 (configuration not stated)	TRPML3 ag 25.1 | TRPN1 ag 2 inactive | TRPML3 ag conf inactive
O=C1CN(S(=O)(=O)c2ccc(F)cc2)CC(=O)N1CCc1ccccc1	TRPML3 ag 12.3 (no result: V1R ag counter, CRFBP-R2 agonist, OXTR ag, OXTR potentiate) | TRPN1 ag 2 inactive | TRPML3 ag conf 23.4
